ChEMBL document CHEMBL1157620, “1-(Aryl)-6-[alkoxyalkyl]-3-azabicyclo[3.1.0]hexanes and 6-(aryl)-6-[alkoxyalkyl]-3-azabicyclo[3.1.0]hexanes: a new series of potent and selective triple reuptake inhibitors” (J Med Chem, 2010)
Active and inactive are the calls of the source. The rule behind the calls is not given here.

Tests used:
Mus musculus = assay: Potentiation of 5-hydroxytryptophan-induced stereotpic behavior in CD1 mouse at 10 mg/kg, po administered 120 mins before 5HTP challenge measured for 30 mins; format: functional, organism-based; set-up: dose 10 mg/kg
Method in brief: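 Naive male CD-1 mice (25-30 g) were dosed orally 120 min before an ip injection of 5-HTP (100 mg/kg). Each mouse was then placed alone in a perspex box and videotaped. For the next 30 min, observers scored aimless hyperlocomotor activity, hind-limb abduction, flat body posture, head twitches/tremor and body tremor.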

[1] = molecular target: T1, Sodium-dependent noradrenaline transporter (Homo sapiens, UniProt P23975); assay: Displacement of [3H]nisoxetine from human recombinant NET expressed in BacMam virus-transduced cells by scintillation proximity assay; format: cell-based
T1 sequence (P23975 whole entry): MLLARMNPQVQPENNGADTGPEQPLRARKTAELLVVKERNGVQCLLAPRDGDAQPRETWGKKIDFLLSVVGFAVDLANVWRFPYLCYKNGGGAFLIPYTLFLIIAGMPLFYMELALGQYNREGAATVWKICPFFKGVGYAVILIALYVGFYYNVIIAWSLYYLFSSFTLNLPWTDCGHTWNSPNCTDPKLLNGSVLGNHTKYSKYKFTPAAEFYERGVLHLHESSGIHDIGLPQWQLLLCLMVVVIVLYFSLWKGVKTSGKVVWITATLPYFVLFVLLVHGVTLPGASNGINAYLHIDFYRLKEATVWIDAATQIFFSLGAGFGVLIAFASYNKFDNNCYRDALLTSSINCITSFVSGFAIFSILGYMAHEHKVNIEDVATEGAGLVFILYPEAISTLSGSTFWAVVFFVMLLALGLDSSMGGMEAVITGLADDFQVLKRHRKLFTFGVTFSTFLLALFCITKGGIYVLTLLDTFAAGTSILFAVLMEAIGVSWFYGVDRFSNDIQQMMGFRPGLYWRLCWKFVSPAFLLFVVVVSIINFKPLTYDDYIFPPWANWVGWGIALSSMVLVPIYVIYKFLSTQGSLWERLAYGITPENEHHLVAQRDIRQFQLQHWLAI
Method in brief: (§1)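 BacMam-transduced membranes in SPA format. SERT: 1 mg/mL beads, 6 μg/mL membranes, 3 nM [3H]citalopram. NET: 2 mg/mL beads, 40 μg/mL membranes, 10 nM [3H]nisoxetine. Incubated overnight at room temperature; pKi from pIC50 by Cheng-Prusoff.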

Liver microsomes [2] = assay: Intrinsic clearance in rat liver microsomes assessed per gram of protein at 0.5 uM after 30 mins by HPLC-MS/MS analysis; format: ADME, Microsome; conditions: microsomes, 0.5 h, 0.5 µM
Method in brief: (§2)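 Compound at 0.5 μM with rat or human liver microsomes (0.5 mg protein/mL), 50 mM phosphate, pH 7.4, 37 °C, started with NADPH. Sampled at 0-30 min, acetonitrile quench, HPLC-MS/MS. CLi from first-order elimination constant, scaled assuming 52.5 mg microsomal protein/g.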

[3] = Bioavailability in rat; format: ADME, organism-based; conditions: in vivo
Liver microsomes [4] = assay: Intrinsic clearance in human liver microsomes assessed per gram of protein at 0.5 uM after 30 mins by HPLC-MS/MS analysis; format: ADME, Microsome; conditions: microsomes, 0.5 h, 0.5 µM; method in brief: as §2
Cytochrome P450 2C19 = Cytochrome P450 2C19 (Homo sapiens, UniProt P33261); assay: Inhibition of human CYP2C19 by fluorescence assay; format: ADME
Cytochrome P450 2C19, sequence (P33261 whole entry): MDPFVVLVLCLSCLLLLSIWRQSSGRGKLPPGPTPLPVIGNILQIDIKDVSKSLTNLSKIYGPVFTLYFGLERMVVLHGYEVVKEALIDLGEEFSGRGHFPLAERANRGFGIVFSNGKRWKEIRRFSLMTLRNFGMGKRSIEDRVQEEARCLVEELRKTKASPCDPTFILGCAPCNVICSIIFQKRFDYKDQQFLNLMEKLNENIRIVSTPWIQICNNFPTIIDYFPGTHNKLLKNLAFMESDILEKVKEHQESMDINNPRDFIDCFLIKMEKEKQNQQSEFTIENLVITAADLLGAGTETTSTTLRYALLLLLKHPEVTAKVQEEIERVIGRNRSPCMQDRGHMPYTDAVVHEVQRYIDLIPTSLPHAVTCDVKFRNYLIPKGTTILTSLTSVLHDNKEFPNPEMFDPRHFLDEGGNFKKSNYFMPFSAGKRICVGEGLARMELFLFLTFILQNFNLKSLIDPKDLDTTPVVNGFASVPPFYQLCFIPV
Method in brief: (§3)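 Recombinant human P450 bactosomes (0.1 mg/mL) in 50 mM phosphate, pH 7.4. Test compound at 0.1-10 μM, preincubated 10 min at 37 °C with fluorogenic substrate: ethoxyresorufin 0.5 μM (1A2), FCA 50 μM (2C9), BMC 10 μM (2C19), MMC 10 μM (2D6).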

Cytochrome P450 3A4 = Cytochrome P450 3A4 (Homo sapiens, UniProt P08684); assay: Inhibition of human CYP3A4 by fluorescence assay
Cytochrome P450 3A4, sequence (P08684 whole entry): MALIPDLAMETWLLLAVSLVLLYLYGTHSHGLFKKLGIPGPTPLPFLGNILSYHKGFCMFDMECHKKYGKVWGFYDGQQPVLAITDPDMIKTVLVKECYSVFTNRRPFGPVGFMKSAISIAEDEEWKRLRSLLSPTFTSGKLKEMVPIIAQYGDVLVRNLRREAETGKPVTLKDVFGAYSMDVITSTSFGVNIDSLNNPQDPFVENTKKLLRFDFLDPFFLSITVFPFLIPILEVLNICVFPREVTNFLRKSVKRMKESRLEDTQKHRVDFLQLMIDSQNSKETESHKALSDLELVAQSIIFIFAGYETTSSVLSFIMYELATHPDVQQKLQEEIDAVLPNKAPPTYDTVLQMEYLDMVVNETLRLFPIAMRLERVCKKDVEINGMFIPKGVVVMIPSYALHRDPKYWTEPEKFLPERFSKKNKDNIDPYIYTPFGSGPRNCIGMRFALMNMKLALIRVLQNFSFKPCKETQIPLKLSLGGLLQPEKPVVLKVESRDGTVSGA

[5] = molecular target: T2, Sodium-dependent dopamine transporter (Homo sapiens, UniProt Q01959); assay: Displacement of [N-methyl-3H]WIN-35428 from human recombinant DAT expressed in LLCPK cells by liquid scintillation counting; format: cell-based
T2 sequence (Q01959 whole entry): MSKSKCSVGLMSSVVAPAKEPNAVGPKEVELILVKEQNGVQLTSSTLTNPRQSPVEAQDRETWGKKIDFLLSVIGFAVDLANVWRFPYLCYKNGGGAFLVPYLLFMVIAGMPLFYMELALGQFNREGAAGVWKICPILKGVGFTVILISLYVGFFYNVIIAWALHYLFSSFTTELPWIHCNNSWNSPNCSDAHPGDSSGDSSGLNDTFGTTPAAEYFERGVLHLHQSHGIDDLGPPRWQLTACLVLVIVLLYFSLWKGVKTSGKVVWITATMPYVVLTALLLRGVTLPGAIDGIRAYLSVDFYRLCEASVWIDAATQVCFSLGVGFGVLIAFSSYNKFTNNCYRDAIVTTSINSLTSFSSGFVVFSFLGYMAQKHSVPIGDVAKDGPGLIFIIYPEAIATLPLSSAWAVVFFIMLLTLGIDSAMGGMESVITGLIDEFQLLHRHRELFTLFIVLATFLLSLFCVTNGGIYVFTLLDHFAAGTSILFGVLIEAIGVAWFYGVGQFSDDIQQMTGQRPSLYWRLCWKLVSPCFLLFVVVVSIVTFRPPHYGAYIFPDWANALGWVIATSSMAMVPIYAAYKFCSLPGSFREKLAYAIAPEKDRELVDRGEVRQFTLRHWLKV
Method in brief: (§4)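 Filtration binding on stably transfected LLCPK cell membranes, 2 h at room temperature. SERT: 0.25 nM [3H]citalopram, about 2.5 μg protein/well, NSB with 10 μM fluoxetine. NET: 1.5 nM [3H]nisoxetine, 4.8 μg/well, NSB with 10 μM desipramine. DAT: 10 nM [3H]WIN-35,428, 9.6 μg/well, NSB with 10 μM GBR-12909. Filter-bound radioactivity counted; 4-parameter fit, pKi by Cheng-Prusoff.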

Cytochrome P450 2D6 = Cytochrome P450 2D6 (Homo sapiens, UniProt P10635); assay: Inhibition of human […] by fluorescence assay; format: ADME; method in brief: as §3
Cytochrome P450 2D6, sequence (P10635 whole entry): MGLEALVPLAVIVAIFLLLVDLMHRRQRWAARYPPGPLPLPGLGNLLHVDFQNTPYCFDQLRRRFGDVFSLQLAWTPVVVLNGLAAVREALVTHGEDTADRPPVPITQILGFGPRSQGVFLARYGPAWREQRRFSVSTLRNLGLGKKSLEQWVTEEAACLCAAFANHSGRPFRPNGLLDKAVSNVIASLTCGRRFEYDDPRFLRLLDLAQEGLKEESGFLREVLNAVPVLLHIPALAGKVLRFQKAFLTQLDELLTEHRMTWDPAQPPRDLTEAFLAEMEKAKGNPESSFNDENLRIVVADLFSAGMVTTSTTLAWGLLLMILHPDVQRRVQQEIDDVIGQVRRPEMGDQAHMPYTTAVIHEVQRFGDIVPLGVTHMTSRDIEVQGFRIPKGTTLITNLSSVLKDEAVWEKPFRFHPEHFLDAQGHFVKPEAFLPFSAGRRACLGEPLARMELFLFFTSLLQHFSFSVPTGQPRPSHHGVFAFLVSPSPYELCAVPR

[6] = molecular target: T2, Sodium-dependent dopamine transporter; assay: Displacement of [3H]WIN-35428 from human recombinant DAT expressed in BacMam virus-transduced cells by scintillation proximity assay; format: cell-based
[7] = molecular target: T1, Sodium-dependent noradrenaline transporter; assay: Displacement of [N-methyl-3H]nisoxetine from human recombinant NET expressed in LLCPK cells by liquid scintillation counting; format: cell-based; method in brief: as §4
[8] = Fraction unbound in rat brain; format: ADME, tissue-based; conditions: brain
Cytochrome P450 2C9 = Cytochrome P450 2C9 (Homo sapiens, UniProt P11712); assay: Inhibition of human CYP2C9 by fluorescence assay; format: ADME; method in brief: as §3
Cytochrome P450 2C9, sequence (P11712 whole entry): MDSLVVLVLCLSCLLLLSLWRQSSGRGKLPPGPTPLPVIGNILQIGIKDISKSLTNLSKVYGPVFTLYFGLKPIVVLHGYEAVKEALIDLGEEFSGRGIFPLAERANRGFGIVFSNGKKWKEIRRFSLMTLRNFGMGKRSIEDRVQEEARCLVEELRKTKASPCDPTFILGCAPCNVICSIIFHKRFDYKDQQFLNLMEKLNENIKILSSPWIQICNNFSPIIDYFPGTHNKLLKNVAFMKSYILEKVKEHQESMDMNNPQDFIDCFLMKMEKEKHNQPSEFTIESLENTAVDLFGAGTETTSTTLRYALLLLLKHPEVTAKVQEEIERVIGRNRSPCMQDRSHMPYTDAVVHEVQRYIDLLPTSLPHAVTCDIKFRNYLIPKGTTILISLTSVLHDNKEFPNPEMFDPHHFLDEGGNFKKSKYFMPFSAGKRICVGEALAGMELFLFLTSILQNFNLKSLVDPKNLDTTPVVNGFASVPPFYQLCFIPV

[9] = molecular target: T3, Sodium-dependent serotonin transporter (Homo sapiens, UniProt P31645); assay: Displacement of [3H]citalopram from human recombinant SERT expressed in BacMam virus-transduced cells by scintillation proximity assay; format: cell-based; method in brief: as §1
T3 sequence (P31645 whole entry): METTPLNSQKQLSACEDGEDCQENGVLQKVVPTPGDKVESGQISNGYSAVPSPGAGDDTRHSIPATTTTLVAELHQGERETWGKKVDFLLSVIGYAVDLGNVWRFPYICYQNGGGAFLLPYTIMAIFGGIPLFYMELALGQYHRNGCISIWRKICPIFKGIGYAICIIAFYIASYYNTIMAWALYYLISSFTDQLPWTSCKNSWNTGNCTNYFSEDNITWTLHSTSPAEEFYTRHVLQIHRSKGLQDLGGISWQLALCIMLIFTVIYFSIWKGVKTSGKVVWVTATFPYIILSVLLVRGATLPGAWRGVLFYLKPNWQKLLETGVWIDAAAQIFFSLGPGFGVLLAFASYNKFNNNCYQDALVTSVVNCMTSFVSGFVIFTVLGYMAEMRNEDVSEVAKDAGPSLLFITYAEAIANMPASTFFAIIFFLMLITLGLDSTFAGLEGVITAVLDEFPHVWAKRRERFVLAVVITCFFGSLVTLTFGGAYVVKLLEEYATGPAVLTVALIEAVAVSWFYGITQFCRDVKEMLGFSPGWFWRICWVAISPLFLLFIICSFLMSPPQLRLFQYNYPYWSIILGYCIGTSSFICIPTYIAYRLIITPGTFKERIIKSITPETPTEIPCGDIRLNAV

[10] = Blood clearance in rat; format: ADME, organism-based
Cytochrome P450 1A2 = molecular target: T4, Cytochrome P450 1A2 (Homo sapiens, UniProt P05177); assay: Inhibition of human CYP1A2 by fluorescence assay; format: ADME; method in brief: as §3
T4 sequence (P05177 whole entry): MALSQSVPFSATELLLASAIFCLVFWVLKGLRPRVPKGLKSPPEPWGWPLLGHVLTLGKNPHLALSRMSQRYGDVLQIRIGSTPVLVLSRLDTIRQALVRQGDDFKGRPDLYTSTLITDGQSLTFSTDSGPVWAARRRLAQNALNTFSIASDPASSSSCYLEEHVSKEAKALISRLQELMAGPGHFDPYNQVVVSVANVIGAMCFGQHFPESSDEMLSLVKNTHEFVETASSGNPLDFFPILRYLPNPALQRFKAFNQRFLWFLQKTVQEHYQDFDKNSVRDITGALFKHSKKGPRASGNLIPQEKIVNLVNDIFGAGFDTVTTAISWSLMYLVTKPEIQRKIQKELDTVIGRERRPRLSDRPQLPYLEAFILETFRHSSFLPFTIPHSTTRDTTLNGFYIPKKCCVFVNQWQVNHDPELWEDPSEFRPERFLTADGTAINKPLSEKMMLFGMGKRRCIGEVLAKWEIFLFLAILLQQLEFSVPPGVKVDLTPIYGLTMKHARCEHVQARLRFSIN

[11] = Volume of distribution in rat; format: ADME, organism-based; conditions: in vivo
[12] = (§5) Half life in rat; format: ADME, organism-based; conditions: in vivo
[13] = Ratio of drug level in brain to blood in rat; format: ADME, tissue-based; conditions: read-out: BBR
[14] = molecular target: T3, Sodium-dependent serotonin transporter; assay: Displacement of [3H]citalopram from human recombinant SERT expressed in LLCPK cells by liquid scintillation counting; format: cell-based; method in brief: as §4
[15] = molecular target: Sodium-dependent serotonin transporter (Rattus norvegicus, UniProt P31652); assay: Displacement of [3H]citalopram from rat cortex SERT by filtration binding assay
Sodium-dependent serotonin transporter (Rattus norvegicus, UniProt P31652), sequence (P31652 whole entry): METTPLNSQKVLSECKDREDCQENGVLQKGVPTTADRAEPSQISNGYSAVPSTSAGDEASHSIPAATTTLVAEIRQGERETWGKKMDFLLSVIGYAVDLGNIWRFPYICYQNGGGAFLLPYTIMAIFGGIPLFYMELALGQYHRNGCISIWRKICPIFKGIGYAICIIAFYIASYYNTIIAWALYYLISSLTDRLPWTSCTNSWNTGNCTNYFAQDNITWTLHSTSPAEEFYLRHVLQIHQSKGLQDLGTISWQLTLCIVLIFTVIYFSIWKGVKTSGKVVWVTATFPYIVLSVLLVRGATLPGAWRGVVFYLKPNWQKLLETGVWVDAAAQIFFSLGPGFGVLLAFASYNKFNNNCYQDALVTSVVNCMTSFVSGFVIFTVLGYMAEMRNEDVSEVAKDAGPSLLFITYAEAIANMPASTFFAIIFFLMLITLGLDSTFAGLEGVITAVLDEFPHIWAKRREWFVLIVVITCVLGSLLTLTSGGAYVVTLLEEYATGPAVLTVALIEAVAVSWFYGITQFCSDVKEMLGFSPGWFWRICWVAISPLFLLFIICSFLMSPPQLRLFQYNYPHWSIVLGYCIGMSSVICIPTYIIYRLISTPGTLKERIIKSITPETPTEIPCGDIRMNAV
Method in brief: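 Native brain tissue filtration binding, run as for the recombinant transporters. SERT on rat or mouse cortex (20 and 7 μg protein/well respectively). NET on rat hippocampus (40 μg/well). DAT on rat striatum (20 μg/well).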

Rattus norvegicus = species on record: Rattus norvegicus; assay: as §5; format: ADME, organism-based; conditions: in vivo

CN(C)CCCC1(c2ccc(F)cc2)OCc2cc(C#N)ccc21 (configuration not stated)
Activity (Mus musculus): Active

COC[C@H]1[C@@H]2CNC[C@@]21c1ccc(Cl)c(Cl)c1 (relative stereo)
Ki [1]: 1.74 nM | CL (Liver microsomes [2]): 3.8 mL/min/g | bioavailability [3]: 94% | CL (Liver microsomes [4]): < 0.5 mL/min/g | IC50 (Cytochrome P450 2C19): > 6000 nM | IC50 (Cytochrome P450 3A4): > 6000 nM | Ki [5]: 85.1 nM | IC50 (Cytochrome P450 2D6): > 6000 nM | Ki [6]: 56.2 nM | Ki [7]: 4.57 nM | fraction unbound [8]: 0.027 | IC50 (Cytochrome P450 2C9): > 6000 nM | Ki [9]: 0.759 nM | clearance [10]: 0.96 L/h/kg | IC50 (Cytochrome P450 1A2): > 6000 nM | Vd [11]: 2.9 L/kg | half-life [12]: 2.4 h | Kp [13]: 4 | Ki [14]: 0.741 nM | Ki [15]: 1.78 nM

FC(F)(F)COC[C@H]1[C@@H]2CNC[C@@]21c1ccc(Cl)c(Cl)c1 (stereo in doubt)
Ki [1]: 3.98 nM | Ki [6]: 50.1 nM | fraction unbound [8]: 0.006 | Ki [9]: 1.26 nM | t1/2 (Rattus norvegicus): 1.4 h | Kp [13]: 18
